The values below come from ChEMBL document CHEMBL3351896, “Small Molecule that Reverses Dexamethasone Resistance in T-cell Acute Lymphoblastic Leukemia (T-ALL)” (ACS Med Chem Lett, 2014).

Calls of active or inactive are those of the source. The rule behind the calls is not given here.

Assay type in all cases: functional, cell-based
Experiment [1] concerns CUTLL1. Briefly: Effect on MCM10 gene expression in human CUTLL1 cells in presence of 1 uM dexamethasone at 30 uM after 24 hrs by microarray method. The gist of the method:
(§1)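 CUTLL1 T-ALL cells exposed 24 h to vehicle (DMSO), dexamethasone alone (1 μM), test agent alone (30 μM), or dexamethasone (1 μM) plus test agent (30 μM), in triplicate. Expression profiled by microarray. Leading-edge genes from GSEA were compared between the dexamethasone-plus-agent and dexamethasone-alone groups, using glucocorticoid-regulated gene sets from ALL patients on glucocorticoid therapy.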

The subject of experiment [2] is CUTLL1. The experiment can be described thus: Effect on TK1 gene expression in human CUTLL1 cells in absence of 1 uM dexamethasone at 30 uM after 24 hrs by microarray method. The gist of the method: (§2)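 Human CUTLL1 T-ALL cells exposed for 24 h to vehicle (DMSO), dexamethasone alone (1 μM), test compound alone (30 μM), or dexamethasone 1 μM plus compound 30 μM, each in triplicate. Expression profiled by microarray. Glucocorticoid-regulated gene sets from ALL patients on glucocorticoid therapy scored by GSEA. Leading-edge genes compared between the combination and dexamethasone alone.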

In experiment [3] the test system is CUTLL1. The experiment can be described thus: Effect on ZFP36L2 gene expression in human CUTLL1 cells in absence of 1 uM dexamethasone at 30 uM after 24 hrs by microarray method. The gist of the method:
as §2

The test system of experiment [4] is CUTLL1. Briefly: Effect on SPC25 gene expression in human CUTLL1 cells in presence of 1 uM dexamethasone at 30 uM after 24 hrs by microarray method. The gist of the method:
as §2

The subject of experiment [5] is CUTLL1. The experiment can be described thus: Effect on BRCA1 gene expression in human CUTLL1 cells in absence of 1 uM dexamethasone at 30 uM after 24 hrs by microarray method. The gist of the method: as §1
Experiment [6] has as its system CUTLL1. The experiment can be described thus: Effect on SPC25 gene expression in human CUTLL1 cells in absence of 1 uM dexamethasone at 30 uM after 24 hrs by microarray method. The gist of the method:
as §2

The subject of experiment [7] is CUTLL1. The experiment can be described thus: Effect on PAICS gene expression in human CUTLL1 cells in presence of 1 uM dexamethasone at 30 uM after 24 hrs by microarray method. The gist of the method: as §1
Experiment [8] relates to CUTLL1. Briefly: Effect on TIPIN gene expression in human CUTLL1 cells in presence of 1 uM dexamethasone at 30 uM after 24 hrs by microarray method. The gist of the method: as §2
Experiment [9] concerns CUTLL1. The experiment can be described thus: Effect on CDT1 gene expression in human CUTLL1 cells in absence of 1 uM dexamethasone at 30 uM after 24 hrs by microarray method. The gist of the method: as §1
In experiment [10] the test system is CUTLL1. Briefly: Effect on TIFA gene expression in human CUTLL1 cells in absence of 1 uM dexamethasone at 30 uM after 24 hrs by microarray method. The gist of the method:
as §2

Experiment [11] deals with CUTLL1. Briefly: Effect on FEN1 gene expression in human CUTLL1 cells in absence of 1 uM dexamethasone at 30 uM after 24 hrs by microarray method. The gist of the method: as §1
Experiment [12] deals with CUTLL1. Briefly: Effect on DDIT4 gene expression in human CUTLL1 cells in presence of 1 uM dexamethasone at 30 uM after 24 hrs by microarray method. The gist of the method:
as §1

Experiment [13] concerns CUTLL1. Briefly: Increase in GR expression in human CUTLL1 cells at 50 uM after 6 hrs by RT-qPCR method. The gist of the method:
(§3)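 CUTLL1 cells exposed to compound (25 or 50 μM) alone, with 1 μM dexamethasone, or with dexamethasone plus 1 μM RU486, for 6 or 24 h. GR measured as protein by Western blot and as transcript by RT-qPCR.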
For orientation: In qPCR the cycle at which signal appears reflects the starting amount.

Experiment [14] relates to CUTLL1. The experiment can be described thus: Growth inhibition of human CUTLL1 cells with high GR expression levels at 50 uM after 48 hrs by alamar blue assay. The gist of the method: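 Human CUTLL1 T-ALL cells engineered to express high (overexpressed) or low (knockdown) glucocorticoid receptor levels. Exposed to compound alone or with 1 μM dexamethasone. Alamar blue growth inhibition read after 48 h.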

The test system of experiment [15] is CUTLL1. Briefly: Increase in GR expression in human CUTLL1 cells at 25 to 50 uM in presence of 1 uM dexamethasone after 24 hrs by RT-qPCR method. The gist of the method: as §3
Experiment [16] deals with CUTLL1. Briefly: Growth inhibition of human CUTLL1 cells at 50 uM in presence of taxol after 48 hrs by alamar blue assay.
Experiment [17] concerns CUTLL1. The experiment can be described thus: Effect on BTG1 gene expression in human CUTLL1 cells in absence of 1 uM dexamethasone at 30 uM after 24 hrs by microarray method. The gist of the method:
as §1

Turning to `Nc1ncc(-c2ccncc2)c(C2CC2)n1`, the outcome with CUTLL1 [1], with CUTLL1 [4], in the experiment with CUTLL1 [7], in the experiment with CUTLL1 [8], with CUTLL1 [12] and with CUTLL1 [15] was Active. Besides, the result in the experiment on CUTLL1 [2], with CUTLL1 [3], in the experiment with CUTLL1 [5], in the experiment with CUTLL1 [6], in the experiment on CUTLL1 [9] and with CUTLL1 [10] was inactive. In addition, the outcome in the experiment with CUTLL1 [11], in the experiment with CUTLL1 [13] and in the experiment on CUTLL1 [17] was inactive. Also, the “growth inhibition (GI)” value with CUTLL1 [14] and in the experiment on CUTLL1 [16] was “inactive” each time.
